Screening results deposited in PubChem BioAssay by The Scripps Research Institute Molecular Screening Center.
CHO parental Ca = counter-screen: ATP calcium response change in parental CHO cells. inhibition, % at 5.6 µM. AID 463079. parental CHO-K1, ATP-induced calcium, Fluo-8 fluorescence. 330,000 compounds, 0.63% hits;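 active = inhibition above that plate's mean sample inhibition plus 3 SD, cut at about 26% in these data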;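 also: 0% = ATP-challenged DMSO wells and 100% = DMSO wells without ATP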
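Material: parental CHO cells / Compound: single nominal dose of 5.6 µM per compound / Signal: Fluo-8 fluorescence / Replicates: singlicate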
GalR3 antagonist = antagonists of human GalR3 | inhibition, % at 3 µM | 360,000 compounds, 0.44% hits | O60755 | HEK293 GalR3-CNG cAMP membrane potential fluorescence; galR3 body fused to GalR1 C-terminus;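 active = inhibition above the screen-wide average plus 3 SD, cut at about 13% in these data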;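 also: forskolin and galanin both at EC90 stimulate the cells; cAMP rise reported by CNG channel membrane potential dye signal; 0% = forskolin plus galanin with DMSO and 100% = forskolin alone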
Target sequence (O60755 1-299 limits assumed): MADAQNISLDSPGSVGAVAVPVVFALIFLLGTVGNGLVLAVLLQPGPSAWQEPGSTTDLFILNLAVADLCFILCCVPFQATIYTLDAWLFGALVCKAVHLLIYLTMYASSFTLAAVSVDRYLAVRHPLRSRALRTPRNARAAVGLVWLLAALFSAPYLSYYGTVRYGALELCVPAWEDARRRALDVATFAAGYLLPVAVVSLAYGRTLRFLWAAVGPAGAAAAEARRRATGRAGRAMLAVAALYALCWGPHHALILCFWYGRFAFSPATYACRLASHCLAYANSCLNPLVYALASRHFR
OX1R antag-1 = antagonists of human orexin 1 receptor (OX1R); AID 485270; OX1R-expressing cells, FRET antagonist read-out; inhibition, % at 6.6 µM; 330,000 compounds, 1.8% hits; O43613; in the data active = inhibition mostly above about 38%, no sharp cut-off; inactive = mostly below about 40%;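 also: 0% = agonist challenge alone and 100% = reference antagonist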
OX1R antag-2 = antagonists of human orexin 1 receptor | inhibition, % at 5 µM | 330,000 compounds, 0.43% hits | CHO/OX1R cells, Fluo-8 calcium fluorescence, orexin A | O43613;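 active = inhibition above its plate's threshold, mean inhibition of all tested compounds on the plate plus 3 SD, cut at about 37% in these data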;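 also: 0% = orexin A challenge wells and 100% = SB-334867-A antagonist wells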
GPR7 antagonist = human neuropeptides B/W receptor 1 antagonism | P48145 | GPR7-expressing cells, fluorescence antagonist assay | inhibition, % at 4.4 µM | 290,000 compounds, 1.1% hits; in the data active = inhibition above about 16%, passing the limit was not always enough;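 also: cells stimulated with the agonist NPW; 0% = agonist with vehicle and 100% = vehicle without agonist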
Target sequence (P48145 whole entry, looked up): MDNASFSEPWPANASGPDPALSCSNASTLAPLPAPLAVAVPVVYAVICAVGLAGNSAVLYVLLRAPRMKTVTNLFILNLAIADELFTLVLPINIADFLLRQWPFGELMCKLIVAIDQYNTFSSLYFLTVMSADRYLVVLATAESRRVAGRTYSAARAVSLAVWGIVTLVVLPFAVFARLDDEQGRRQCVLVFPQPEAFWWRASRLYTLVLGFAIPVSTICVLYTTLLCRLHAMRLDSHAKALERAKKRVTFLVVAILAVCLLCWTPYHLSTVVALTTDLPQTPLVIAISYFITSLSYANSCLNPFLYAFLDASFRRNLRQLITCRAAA
GPR7 antag cf = human GPR7 antagonism, confirmation assay; shares compounds with GPR7 antagonist; GPR7-expressing cells, calcium fluorescence antagonist mode; inhibition, % at 4.4 µM; 2,400 compounds, 52% hits; in the data active = inhibition above about 24%;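 also: stimulated with the GPR7 agonist NPW; 0% = agonist plus vehicle and 100% = vehicle alone without agonist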
MCHR1 antagonist = counter-screen for GPR7 antagonists: antagonists of human MCHR1; shares compounds with GPR7 antagonist; MCHR1-expressing cells, fluorescence antagonist assay; inhibition, % at 4.4 µM; 2,400 compounds, 62% hits; in the data active = inhibition above about 22%;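 also: 0% = vehicle with agonist and 100% = vehicle without agonist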
An asterisk follows results filed as active; · = no result shown. Shown are actives, neighbours in structure and some others; about 3.1% of the full set was active somewhere.

SMILES | CHO parental Ca | GalR3 antagonist | OX1R antag-1 | OX1R antag-2 | GPR7 antagonist | GPR7 antag cf | MCHR1 antagonist
C=CCN(c1ccccc1)S(=O)(=O)c1cccc(C(=O)N2CC(C)CC(C)C2)c1 (stereo unspecified) | -10 | -4 | 26 | -8 | 6 | · | ·
CCOC(=O)/C(N=Nc1c(C)n(C)n(-c2ccccc2)c1=O)=C(\C)O | -13 | 2 | 22 | -28 | 0 | · | ·
O=C(CCN1C(=O)COc2ccccc21)NCc1cccnc1 | -14 | -5 | 2 | 2 | 28* | -4 | 21
CN(C)C(=O)N1CCN(C(=O)[C@H](CCc2ccccc2)NC(=O)[C@H]2O[C@@H](n3cnc4c(N)ncnc43)[C@H](O)[C@@H]2O)CC1 | · | -8 | · | · | · | · | ·
COC(=O)c1ccc(COc2cccc3c2CCN(Cc2cccc(C)c2)C3=O)o1 | -35 | -7 | 29 | -24 | 22* | 43* | 70*
O=C(Cc1coc2ccc3ccccc3c12)NCc1ccccc1 | -16 | -8 | 27 | -14 | 0 | · | ·
S=C(Nc1ccc(Cl)c(Cl)c1)NC1CCCCC1 | 38* | · | 59* | 24 | 43* | 35* | 48*
N#Cc1c(-c2cccc([N+](=O)[O-])c2)nc2n(c1=O)CCS2 | 2 | -8 | 40 | -11 | 9 | · | ·
COc1ccc(NC(=O)c2cn(-c3ccccc3)nc2-c2cc3ccccc3o2)cc1 | -3 | 0 | 14 | -13 | -17 | · | ·
COc1ccc(NC(=O)c2cc(-c3cc(Cl)ccc3OC)n[nH]2)c(OC)c1 | · | 0 | · | · | · | · | ·
COc1cc(CNCc2ccccn2)ccc1OCc1ccc(Cl)c(Cl)c1 | -2 | -3 | 17 | -17 | 24* | 23 | 68*
Fc1cc(Br)ccc1NC(=S)NCCc1ccccc1 | 0 | -10 | -5 | 7 | 38* | 6 | 35*
CC(Sc1nnc2ccccn12)C(=O)NCc1ccc2c(c1)OCO2 (stereo unspecified) | -13 | -2 | 0 | 7 | 2 | · | ·
O=C(CSc1nc2ccccc2c(=O)n1-c1ccccc1)NCc1ccc2c(c1)OCO2 | -19 | -3 | 23 | -10 | 5 | · | ·
CC(Oc1ccc(Cl)cc1)C(=O)Nc1ccc(S(=O)(=O)N2CCOCC2)cc1 (stereo unspecified) | 15 | -10 | -3 | 20 | 56* | 53* | 61*
O=C(c1ccc(CNS(=O)(=O)c2ccc(Br)cc2)cc1)N1CCCCCC1 | -13 | -9 | 2 | -5 | 7 | · | ·
Cc1cc(C)nc(/N=C(\N)Nc2ccc(-c3ccccc3)cc2)n1 | 24 | -7 | 15 | 2 | 65* | 65* | 81*
Cc1c(Cl)cccc1NC(=S)N(Cc1cccs1)C1CCCC1 | -6 | -7 | 26 | -8 | 23* | -2 | 27*
Nc1cccc(-c2nc3ccc(C(=O)c4ccccc4)cc3[nH]2)c1 | 5 | -3 | 30 | 0 | 43* | 27* | 63*
COc1ccc(OCc2nc(C#N)c(N3CCN(c4ccc(OC)cc4)CC3)o2)cc1 | · | -1 | · | · | 43* | 48* | 50*
CCCCC(O)(CCCC)C(=O)NN(C(=O)OCC)c1ccccc1 | -12 | -3 | 16 | -11 | 32* | 35* | 27*
COc1ccc2[nH]c(C(=O)O)c(NS(=O)(=O)c3ccc(Cl)s3)c2c1 | -11 | -5 | 5 | 0 | 3 | · | ·
Cc1nnc(N/N=C/c2c[nH]c3ccccc23)[nH]c1=O | 14 | -6 | 13 | -16 | 29* | -10 | 2
O=C(NCc1ccco1)Nc1ccc(Br)cc1 | 9 | 0 | 27 | 0 | -12 | · | ·
CN1CCN(CCOC2Cc3ccccc3Sc3ccc(Cl)cc32)CC1 (stereo unspecified) | 4 | -7 | 11 | -14 | 23* | 33* | 44*
SMILES | CHO parental Ca | GalR3 antagonist | OX1R antag-1 | OX1R antag-2 | GPR7 antagonist | GPR7 antag cf | MCHR1 antagonist
CC[n+]1c(/C=C/c2c[nH]c3ccccc23)ccc2cc(C)ccc21 | · | -10 | · | · | 39* | 37* | 80*
Cc1cccc(NC(=S)NCc2ccccn2)c1 | 1 | 3 | 15 | 10 | -15 | · | ·
COc1ccc(CCNCC(O)COc2c(C)cccc2C)cc1OC (stereo unspecified) | · | -11 | · | · | 0 | · | ·
CC1(C)C[C@H]2C3=CCC4[C@@]5(C)CC[C@H](O[C@@H]6O[C@H](C(=O)O)[C@@H](O)[C@H](O)[C@H]6O)[C@@](C)(CO)C5CC[C@@]4(C)[C@]3(C)C[C@H](O)[C@@]2(CO)[C@@H](O)[C@@H]1O (stereo partly specified) | -11 | 0 | 3 | -16 | · | · | ·
COc1ccc([C@H]2CC(=O)C=C(c3ccc(Cl)c(C(F)(F)F)c3)C2)cc1 | -10 | 0 | -4 | -19 | · | · | ·
COC(=O)[C@H](Cc1ccccc1)NC(=O)[C@H]1O[C@@H](n2cnc3c(=O)[nH]c(N)nc32)[C@H](O)[C@@H]1O | · | -7 | · | · | · | · | ·
CCc1nc2cccnc2n1-c1ccc(CC(=O)O)cc1 | 0 | -8 | -6 | 5 | -26 | · | ·
CC(C)NC(=O)COc1coc(CN2CCN(c3ccccc3F)CC2)cc1=O | -5 | -6 | 1 | -21 | -4 | · | ·
Nc1ncc([N+](=O)[O-])cc1Br | 0 | 0 | 18 | 3 | -9 | · | ·
CCOc1ccc(S(=O)(=O)N2CCCC2)cc1 | -6 | -4 | 3 | -11 | 2 | · | ·
O=C(Nc1cccc(C(F)(F)F)c1)C1CCN(S(=O)(=O)c2ccc(N3CCCC3=O)cc2)CC1 | 73* | -4 | 30 | 48* | 16 | · | ·
COc1cccc(CC2(CO)CCN(CC3=CC[C@H]4C[C@@H]3C4(C)C)CC2)c1 | -6 | -2 | 4 | -41 | 7 | · | ·
CCCCn1c(N)c(N(CC(C)C)C(=O)c2cccc(S(=O)(=O)N3CCCCCC3)c2)c(=O)[nH]c1=O | 1 | -4 | 10 | -6 | 28* | -6 | 4
Cc1nc2ccccc2n1CC(=O)NC(C)C1CC2CCC1C2 (stereo unspecified) | -12 | -6 | 41 | -24 | 4 | · | ·
O=C1NC(=S)S/C1=C/c1ccc(OC(=O)c2ccco2)cc1 | -10 | -6 | 52 | -4 | 28* | 16 | 23*
Cc1ccsc1C(=O)NNC(=O)C1CCCCC1C(=O)O (stereo unspecified) | -7 | 1 | 16 | -15 | 23* | -7 | 7
CC(OC(=O)Cc1c(F)cccc1Cl)C(=O)NC1CCCCC1C (stereo unspecified) | -10 | -7 | 0 | -8 | · | · | ·
Cc1cccn2c(=O)c3cc(C#N)c(=NC(=O)c4ccncc4)n(CCCOC(C)C)c3nc12 | -10 | -1 | 47 | -16 | -12 | · | ·
Nc1cnn(C2CCCO2)c(=O)n1 (stereo unspecified) | 2 | 2 | 10 | 0 | 24* | 0 | -5
CCOC(=O)N(NC(=O)C(O)(c1ccccc1)c1ccccc1)c1ccccc1 | -25 | -3 | 20 | -11 | 31* | 19 | 28*
Clc1ccc(Cn2ncc3c(N4CCCC4)ncnc32)cc1 | -15 | -1 | 9 | -5 | 25* | 19 | 7
